Measured values published in ChEMBL document CHEMBL1949527, “Use of copper(I) catalyzed azide alkyne cycloaddition (CuAAC) for the preparation of conjugated pyrrolo[2,3-a]carbazole Pim kinase inhibitors” (Eur J Med Chem, 2012).

How the values were obtained:
[1] = target: T1, Serine/threonine-protein kinase pim-1 (Homo sapiens, UniProt P11309); test: Inhibition of human recombinant His6-tagged PIM1 expressed in Sf21 cells assessed as residual activity using RSRHSSYPAGT as substrate at 10 uM after 30 mins
Procedure, shortened: (§1)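 Residual activity at 10 μM inhibitor, run in duplicate. Assay buffer was 50 mM Tris/HCl pH 7.5, 0.1 mM EGTA, 0.1% 2-mercaptoethanol. Reactions were stopped with orthophosphoric acid and spotted onto P81 filters.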
Target sequence in this assay (P11309 whole entry, looked up): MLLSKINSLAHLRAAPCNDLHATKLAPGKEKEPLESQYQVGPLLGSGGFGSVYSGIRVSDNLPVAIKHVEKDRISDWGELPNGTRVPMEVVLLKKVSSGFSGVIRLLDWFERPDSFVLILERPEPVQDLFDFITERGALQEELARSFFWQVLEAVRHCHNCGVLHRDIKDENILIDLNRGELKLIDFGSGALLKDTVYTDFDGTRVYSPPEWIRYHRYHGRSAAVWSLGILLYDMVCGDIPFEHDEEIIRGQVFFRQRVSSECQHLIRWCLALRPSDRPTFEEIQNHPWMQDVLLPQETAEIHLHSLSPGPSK

[2] = target: T1, Serine/threonine-protein kinase pim-1; test: Inhibition of human recombinant His6-tagged PIM1 expressed in Sf21 cells using RSRHSSYPAGT as substrate after 30 mins
Target sequence in this assay (P11309 whole entry): as the sequence (P11309 whole entry, looked up) above

[3] = target: T2, Serine/threonine-protein kinase pim-3 (Homo sapiens, UniProt Q86V86); test: Inhibition of human recombinant His6-tagged PIM3 expressed in Sf21 cells using RSRHSSYPAGT as substrate after 30 mins
[4] = target: T2, Serine/threonine-protein kinase pim-3; test: Inhibition of human recombinant His6-tagged PIM3 expressed in Sf21 cells assessed as residual activity using RSRHSSYPAGT as substrate at 10 uM after 30 mins; procedure, shortened: as §1
[5] = target: T3, Serine/threonine-protein kinase pim-2 (Homo sapiens, UniProt Q9P1W9); test: Inhibition of human recombinant PIM2 expressed in Escherichia coli assessed as residual activity using RSRHSSYPAGT as substrate at 10 uM after 30 mins; procedure, shortened: as §1
Target sequence in this assay (Q9P1W9 whole entry, looked up): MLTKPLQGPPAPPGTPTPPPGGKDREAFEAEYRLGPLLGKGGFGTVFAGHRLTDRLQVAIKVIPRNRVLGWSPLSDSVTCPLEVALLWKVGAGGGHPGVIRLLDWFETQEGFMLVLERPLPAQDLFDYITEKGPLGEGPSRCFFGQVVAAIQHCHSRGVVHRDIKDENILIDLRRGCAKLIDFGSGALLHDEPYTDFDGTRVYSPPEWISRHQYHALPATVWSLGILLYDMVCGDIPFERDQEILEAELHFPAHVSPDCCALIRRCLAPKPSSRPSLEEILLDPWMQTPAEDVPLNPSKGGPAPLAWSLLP

[6] = target: T3, Serine/threonine-protein kinase pim-2; test: Inhibition of human recombinant PIM2 expressed in Escherichia coli using RSRHSSYPAGT as substrate after 30 mins
Target sequence in this assay (Q9P1W9 whole entry): as the sequence (Q9P1W9 whole entry, looked up) above

[7] = Drug uptake in human PC3 cell nucleus at 10 uM after 24 hrs by fluorescence microscopy; type: ADME, cell-based; settings: pc-3, 24 h
Procedure, shortened: (§2)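 PC-3 cells in RPMI-1640 with 10% FBS, 2 mM L-glutamine and penicillin/streptomycin were grown overnight on coverslips, then exposed to 10 μM compound in DMSO (vehicle control 0,1% DMSO) for 24 h. Cells were PBS-washed, fixed 15 min in 4% paraformaldehyde and mounted. Fluorescence microscopy used a DAPI filter. Mean intensity was background-corrected and averaged from three regions in two parallel samples.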

[8] = Drug uptake in human PC3 cell cytoplasm at 10 uM after 24 hrs by fluorescence microscopy; type: ADME, cell-based; settings: pc-3, 24 h; procedure, shortened: as §2
PC-3 = test: Cellular uptake in human PC3 cells at 10 uM after 24 hrs by fluorescence microscopy; type: ADME, cell-based; settings: pc-3, 24 h; procedure, shortened: as §2

Compound	Activity [1]	IC50 [2]	IC50 [3]	Activity [4]	Activity [5]	IC50 [6]	Drug uptake [7]	Drug uptake [8]	Drug uptake (PC-3)
O=Cc1cn2c3c1ccc1c4ccccc4n(c13)CCCC2	7%	8 nM	13 nM	1%	6%	350 nM			
CN(C)c1cccc2c(S(=O)(=O)NCc3cn(CCCCn4c5ccccc5c5ccc6c(C=O)c[nH]c6c54)nn3)cccc12	17%			38%	66%		Not Active	Active	
O=Cc1c[nH]c2c1ccc1c3ccccc3[nH]c12									Not Active
[N-]=[N+]=NCCCCn1c2ccccc2c2ccc3c(C=O)c[nH]c3c21	9%	105 nM	108 nM	14%	22%				

Other lines, results leading:

Activity [1]	IC50 [2]	IC50 [3]	Activity [4]	Activity [5]	IC50 [6]	Drug uptake [7]	Drug uptake [8]	Drug uptake (PC-3)	Compound
8%	315 nM	235 nM	23%	36%					O=Cc1c[nH]c2c1ccc1c3ccccc3n(CCCCn3cc(CO)nn3)c12
9%	327 nM	490 nM	28%	65%					C[N+](C)(CCO)Cc1cn(CCCCn2c3ccccc3c3ccc4c(C=O)c[nH]c4c32)nn1
